Calls of active or inactive are those of the source. No cut-off for these calls is given here.
Columns and labels:
PBMC [1] = experiment: Inhibition of LPS-induced TNFalpha production in human PBMC at 25 ug/mL after overnight incubation relative to DMSO-treated control; format: functional
Method in brief: (§1)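 Single-donor venous blood diluted 10× in RPMI-1640, 1 mL aliquots, stimulated with LPS (E. coli O111:B4). Compounds added at […]; corresponding DMSO dilutions as controls. Overnight incubation, supernatants frozen at −20 °C, TNF-α measured by biological assay; percentage inhibition versus DMSO control.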

A-431 [2] = experiment: Growth inhibition of human A431 cells at 10 ug/mL after 3 days by MTT assay relative to control; format: functional; conditions: A-431, 72 h, read-out: GI
Method in brief: (§2)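 Lines resuspended in culture medium: L-1210 at 1.5 × 10⁴ cells/well, SW-948 and A-431 at 2.5 × 10⁴ cells/well. Preparations added over […], cisplatin reference at the same concentrations. 3-day incubation, proliferation by MTT; mean OD of quadruplicate wells ±SE, expressed as percentage inhibition.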

PBMC [3] = experiment: Cytotoxicity against human PBMC cells at 50 ug/mL after 24 hrs by MTT assay relative to DMSO-treated control; format: cell-based
Method in brief: (§3)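 Ficoll-isolated PBMC ([…]) in supplemented RPMI-1640, 2 × 10⁵/well, cultured 24 h with the preparations at the indicated concentrations; compounds dissolved in DMSO (10 mg/mL stock) and diluted in medium.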

L1210 [4] = experiment: Growth inhibition of mouse L1210 cells at 10 ug/mL after 3 days by MTT assay relative to control; format: functional; conditions: L1210, 72 h, read-out: GI; method in brief: as §2
SW948 [5] = experiment: Growth inhibition of human SW948 cells at 10 ug/mL after 3 days by MTT assay relative to control; format: functional; conditions: SW948, 72 h, read-out: GI; method in brief: as §2
SW948 [6] = experiment: Growth inhibition of human SW948 cells at 10 to 50 ug/mL after 3 days by MTT assay; format: functional, cell-based; method in brief: as §2
PBMC [7] = experiment: Cytotoxicity against human PBMC cells at 10 ug/mL after 24 hrs by MTT assay relative to DMSO-treated control; format: cell-based; method in brief: as §3
L1210 [8] = experiment: Growth inhibition of mouse L1210 cells at 10 to 50 ug/mL after 3 days by MTT assay; format: functional, cell-based; method in brief: as §2
A-431 [9] = experiment: Growth inhibition of human A431 cells at 10 to 50 ug/mL after 3 days by MTT assay; format: functional, cell-based; method in brief: as §2
SW948 [10] = experiment: Growth inhibition of human SW948 cells at 5 ug/mL after 3 days by MTT assay relative to control; format: functional; conditions: SW948, 72 h, read-out: GI; method in brief: as §2
PBMC [11] = experiment: Antiproliferative activity against PHA-stimulated human PBMC at 50 ug/mL after 4 days by MTT assay relative to DMSO-treated control; format: functional
Method in brief: (§4)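 PBMC from one donor's heparinized blood, Ficoll gradient isolated, in RPMI-1640 with 10% FCS; 2 × 10⁵ cells/well. PHA added at […]; compounds from DMSO stock (10 mg/mL) diluted in medium; matching DMSO dilutions as control. Four-day culture, proliferation read by MTT colorimetry; percentage inhibition versus control.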

PBMC [12] = experiment: Antiproliferative activity against PHA-stimulated human PBMC at 10 ug/mL after 4 days by MTT assay relative to DMSO-treated control; format: functional; method in brief: as §4
PBMC [13] = experiment: Inhibition of LPS-induced TNFalpha production in human PBMC at 5 ug/mL after overnight incubation relative to DMSO-treated control; format: functional; method in brief: as §1

SMILES | inhibition at 25 µg/mL (PBMC [1]) [%] | inhibition of growth at 10 µg/mL (A-431 [2]) [%] | Activity (PBMC [3]) | inhibition of growth at 10 µg/mL (L1210 [4]) [%] | inhibition of growth at 10 µg/mL (SW948 [5]) [%] | growth inhibition (GI) (SW948 [6]) | Activity (PBMC [7]) | growth inhibition (GI) (L1210 [8]) | growth inhibition (GI) (A-431 [9]) | inhibition of growth at 5 µg/mL (SW948 [10]) [%] | Activity (PBMC [11]) [%] | Activity (PBMC [12]) [%] | inhibition at 5 µg/mL (PBMC [13]) [%]
CSc1ccc2c(c1)Sc1cc3ccccc3nc1N2CCCCNC(=O)NCCCl | 47.5 | 91.8 | 95.1% | 91.8 | 91.8 | Active | 4.2% | Active | Active | 96 | 92.7 | 94.8 | 73.3
Brc1cccc2c1Sc1cc3ccccc3nc1N2 | 8.4 | – | Non-toxic | – | – | – | Non-toxic | – | – | – | 16.4 | 0.1 | 13.6
Cc1ccc(S(=O)(=O)NCCCCN2c3ccc(Cl)cc3Sc3cc4ccccc4nc32)cc1 | -12.7 | – | Non-toxic | – | – | – | Non-toxic | – | – | – | 19.8 | 13.2 | 20.7
O=C(NCCCl)NCCCN1c2ccccc2Sc2cc3ccccc3nc21 | 5 | – | Non-toxic | – | – | – | 8.5% | – | – | – | 77.9 | 11.2 | 14.6
CSc1ccc2c(c1)Sc1cc3ccccc3nc1N2CCN1CCCCC1 | 34.6 | – | 91.7% | – | – | – | 18% | – | – | – | 92 | 93.8 | 49.2
Cc1ccc(S(=O)(=O)NCCCN2c3ccc(Cl)cc3Sc3cc4ccccc4nc32)cc1 | 20.9 | – | Non-toxic | – | – | – | Non-toxic | – | – | – | 22.7 | 12.9 | 5.9
CSc1ccc2c(c1)Sc1cc3ccccc3nc1N2CCCNC(=O)NCCCl | 1 | – | 92.7% | – | – | – | Non-toxic | – | – | – | 93.7 | 93 | 50.7
CC(=O)NCCCCN1c2ccccc2Sc2cc3ccccc3nc21 | 20.2 | – | Non-toxic | – | – | – | Non-toxic | – | – | – | 94.3 | 72.7 | 0
CCOC(=O)NCCCN1c2ccc(SC)cc2Sc2cc3ccccc3nc21 | 70.1 | – | Non-toxic | – | – | – | Non-toxic | – | – | – | 38.8 | 45.4 | 74.9
CC(=O)NCCCCN1c2ccc(Cl)cc2Sc2cc3ccccc3nc21 | 53.4 | 91.8 | Non-toxic | 91.8 | 91.8 | Active | Non-toxic | Active | Active | – | 92.6 | 71.2 | 13.2
CS(=O)(=O)NCCCCN1c2ccc(Cl)cc2Sc2cc3ccccc3nc21 | 24.5 | – | Non-toxic | – | – | – | Non-toxic | – | – | – | 43.9 | 59.4 | -7.5
CSc1ccc2c(c1)Sc1cc3ccccc3nc1N2CCCNS(C)(=O)=O | 47.5 | – | Non-toxic | – | – | – | Non-toxic | – | – | – | 65.4 | 57.3 | 73.7
O=C(NCCCl)NCCCN1c2ccc(Cl)cc2Sc2cc3ccccc3nc21 | 72.1 | 91.8 | 89.5% | 91.8 | 91.8 | Active | 15.9% | Active | Active | 96 | 100 | 98.6 | 9.2
Brc1ccc2c(c1)Nc1nc3ccccc3cc1S2 | -25 | – | Non-toxic | – | – | – | Non-toxic | – | – | – | 20.6 | 4.3 | 11.2
FC(F)(F)c1cccc2c1Sc1cc3ccccc3nc1N2 | -2.6 | – | Non-toxic | – | – | – | 5% | – | – | – | 13.6 | 2.3 | 74.9
Clc1ccc2c(c1)Nc1nc3ccccc3cc1S2 | 19.2 | – | Non-toxic | – | – | – | Non-toxic | – | – | – | 27.1 | 16.3 | -1.2
CCOC(=O)NCCCCN1c2ccc(Cl)cc2Sc2cc3ccccc3nc21 | 8.41 | – | Non-toxic | – | – | – | Non-toxic | – | – | – | -12 | -0.7 | 13.2
CSc1ccc2c(c1)Sc1cc3ccccc3nc1N2CCCNS(=O)(=O)c1ccc(C)cc1 | 20.8 | – | Non-toxic | – | – | – | Non-toxic | – | – | – | -46.4 | -5.3 | 72.1

Source: ChEMBL document CHEMBL2375308, “Synthesis and selected immunological properties of substituted quino[3,2-b]benzo[1,4]thiazines” (Eur J Med Chem, 2013)
